High-throughput results from PubChem BioAssay.
IMP-1 inh – inhibitors of Pseudomonas aeruginosa IMP-1 metallo-beta-lactamase; purified IMP-1, nitrocefin hydrolysis, epi-absorbance fluorescence; inhibition, % at 5.6 µM; hit rate 0.45% among 290,000; AID 1556;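 active means inhibition above the mean plus 3 SD of all compounds in the same screening run, cut at about 4.5% in these data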;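 further: 0% = IMP-1 with DMSO and 100% = DMSO wells lacking enzyme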
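System: purified recombinant IMP-1 beta-lactamase. Medium: Zinc- and detergent-supplemented HEPES buffer, pH 7.1. Compound: one 5.6 µM dose […]. Schedule: 15 min preincubation plus 25 min reaction at 25 °C. Technique: Epi-absorbance fluorescence, 480 nm excitation, 530 nm emission.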
MEKK2 WT-MEK5 – raises or lowers MEK5 binding to wildtype human MEKK2 PB1 domain | Q9Y2U5 | bead flow cytometry, Alexa488-MEK5 binding to MEKK2 WT; actives lie on both sides | binding response (% of control), % at 10 µM | hit rate 1.1% among 290,000 | AID 1531; in the data active means binding response below about 67% or above about 130%
MEKK3 PB1 HTS – raises or lowers MEK5 binding to the human MEKK3 PB1 domain. bead-based flow cytometry, Alexa488-MEK5 binding to MEKK3; actives lie on both sides; 0 = blocked by unlabeled MEK5, 100 = vehicle. hit rate 1.4% among 290,000. AID 1529. binding response (% of control), % at 10 µM. Q99759;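 active means binding response more than 3 SD above or below the average of its plate-row segment, actives on both sides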;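 further: Alexa488 bead fluorescence after subtracting the streptavidin-only scavenger bead signal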
Target sequence (Q99759 whole entry, looked up, the tested form may be a part): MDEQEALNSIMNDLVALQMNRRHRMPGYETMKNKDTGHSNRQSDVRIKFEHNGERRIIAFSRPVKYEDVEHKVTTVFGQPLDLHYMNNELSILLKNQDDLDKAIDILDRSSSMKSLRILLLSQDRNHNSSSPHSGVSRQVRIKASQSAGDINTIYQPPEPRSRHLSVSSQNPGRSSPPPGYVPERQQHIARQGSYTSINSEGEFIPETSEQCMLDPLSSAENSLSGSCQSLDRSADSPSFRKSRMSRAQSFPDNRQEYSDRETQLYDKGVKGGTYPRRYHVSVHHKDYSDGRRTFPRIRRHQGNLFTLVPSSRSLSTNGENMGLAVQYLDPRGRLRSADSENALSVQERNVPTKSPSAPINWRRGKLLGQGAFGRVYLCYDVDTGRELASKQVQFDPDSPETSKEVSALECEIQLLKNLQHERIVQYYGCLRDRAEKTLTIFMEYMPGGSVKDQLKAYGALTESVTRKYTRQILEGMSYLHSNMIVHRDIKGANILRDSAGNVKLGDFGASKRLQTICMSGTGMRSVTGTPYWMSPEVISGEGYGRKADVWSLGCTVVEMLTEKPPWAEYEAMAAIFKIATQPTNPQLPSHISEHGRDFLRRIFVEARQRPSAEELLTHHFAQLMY
VIM-2 inh – inhibitors of Pseudomonas aeruginosa VIM-2 metallo-beta-lactamase. purified VIM-2, nitrocefin hydrolysis, epi-absorbance fluorescence. inhibition, % at 5.6 µM. hit rate 0.89% among 290,000;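 active means inhibition above the mean of all tested compounds plus 3 SD, cutoff set per screening run, cut at about 7.5% in these data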;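 further: red hydrolysis product quenches plate fluorescence so inhibitors raise well fluorescence; 0% = enzyme with DMSO and 100% = DMSO without enzyme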
MEKK2 mut-MEK5 – signal of MEK5 binding to mutant human MEKK2 PB1 domain; bead flow cytometry, Alexa488-MEK5 binding to MEKK2 mutant; percent response, % at 10 µM; hit rate 0.35% among 290,000; AID 1530; in the data active means percent response above about 24%, passing the limit was not always enough
MEKK2wt confirm – raises or lowers MEK5 binding to wildtype human MEKK2, retest; bead flow cytometry, Alexa488-MEK5 binding to MEKK2 WT; actives lie on both sides; binding response (% of control), % at 10 µM; hit rate 2.4% among 5,900; shares compounds with MEKK3 PB1 HTS; in the data active means binding response below about 16% or above about 210%; inactive means in between
MEKK2mut confirm – signal of MEK5 binding to mutant human MEKK2, retest | shares compounds with MEKK3 PB1 HTS | bead flow cytometry, Alexa488-MEK5 binding to MEKK2 mutant | percent response, % at 10 µM | hit rate 2% among 5,900 | AID 1893; in the data active means percent response mostly above about 71%, no sharp cut-off; inactive means mostly below about 38%;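 further: higher means compound restores mutant binding toward wildtype level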
MEKK3-MEK5 inh – MEKK3-MEK5 PB1 inhibition, single concentration confirmation; binding response (% of control), % at 10 µM; bead flow cytometry, Alexa488-MEK5 binding to MEKK3; stronger effect = lower value; hit rate 1.8% among 5,900; shares compounds with MEKK3 PB1 HTS;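 active means binding response below 72% of control, or above a set upper limit, though filed actives all read lower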;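 further: 100% = DMSO only wells and 0% = binding blocked by excess unlabeled MEK5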
An asterisk follows results filed as active; / = not tested or not shown; [ ] = remark or other dose. An excerpt weighted towards active compounds, which were near 3.4% of everything screened.

SMILES	IMP-1 inh	MEKK2 WT-MEK5	MEKK3 PB1 HTS	VIM-2 inh	MEKK2 mut-MEK5	MEKK2wt confirm	MEKK2mut confirm	MEKK3-MEK5 inh
Cc1cc(C)nc(NC(=O)c2ccc([N+](=O)[O-])o2)n1	-3	104	128*	-5	2	97	-10	99
Cn1nnnc1SCC(=O)N1CCN(S(=O)(=O)c2ccccc2)CC1	1	92	96	1	-5	/	/	/
CC(=O)c1ccccc1NC(=O)CCNC(=O)c1ccco1	-1	99	98	-3	-2	/	/	/
CCN(CC)c1ccc(CNc2ccc3c(c2)ncn3C(C)(C)C)cc1	-6	135*	110	-1	16	134	16	105
NCCc1c(-c2ccccc2)n(-c2ccccc2)c2ccccc12	-2	197*	108	-2	62*	155	35	111
NC(=O)CSc1nc2cc([N+](=O)[O-])ccc2n1-c1cccc(C(F)(F)F)c1	-5	109	133*	4	1	106	4	106
O=C1c2ccccc2NC(c2ccncc2)N1c1ccccn1 (configuration not stated)	-3	99	102	1	13	/	/	/
Cc1cccc(-n2c(Cc3ccccc3)n[nH]c2=S)c1	-1	85	86	3	-12	/	/	/
CCN(CC)CCCNC(=O)c1sc2nc(-c3ccc(F)cc3)cn2c1C	-1	138*	120	-2	26	109	6	103
COc1ccc(OC)c(-c2csc(NC(=O)CSc3ccc([N+](=O)[O-])cc3)n2)c1	-2	110	141*	-4	0	103	-3	102
Cc1occc1-c1nnc(SCC(=O)N2CCOCC2)n1CCc1ccccc1	-2	111	113	-2	5	/	/	/
FC(F)(F)c1cc(-c2ccccc2)nc(NCc2cccnc2)n1	-1	-1.0*[inhibitor]	1.0*[inhibitor]	-2	-10	97	-7	99
Nc1ccccc1C(=O)/C=C/c1ccc2c(c1)OCO2	-3	96	98	-3	-3	/	/	/
COc1cc(CNC(C)c2ccccc2)cc(Br)c1OCc1ccc(F)cc1 (configuration not stated)	-3	223*	109	-2	23	186	50	113
CC1CC2(C)Oc3ccccc3CC2C(C)C1CNCCCN(C)C (configuration not stated)	0	139*	103	2	21	113	4	95
N#Cc1cccn1-c1nccc(-c2cccs2)n1	-1	131	149*	3	7	93	-6	91
CCc1ccc(-c2nc(CN3CCC(C(=O)NCc4ccccc4OC)CC3)c(C)o2)cc1	-2	156*	104	-4	16	114	3	104
CC(C)(C)C(=O)c1sc2nc(-c3cccs3)cc(C(F)(F)F)c2c1N	-4	53*[inhibitor]	94	-3	-9	102	6	103
CCCCS(=O)(=O)N1C2=NC(C(=O)OC)=C(C(=O)OC)[C@@H]3N(C)c4ccc(OC)cc4[C@]23C[C@H]1C(=O)OC	/	91	93	/	3	/	/	/
COc1ccccc1Nc1nc(NCc2ccco2)c2ccccc2n1	-3	177*	117	-3	42	149	23	106
Cc1cc(S(=O)(=O)n2[nH]c(=O)c(CCO)c2C)c(Cl)cc1Cl	3	106	104	1	1	/	/	/
COc1ccc(C(CCN2CCCC(C)C2)c2c(OC)cc(OC)c3c2OC(=O)CC3c2cc(OC)c(OC)c(OC)c2)cc1 (configuration not stated)	/	145*	114	/	14	130	35	106
Cn1c(=O)[nH]c(=O)c2c1nc(SCC(=O)O)n2CCCc1ccccc1	-1	105	100	-3	7	/	/	/
Oc1ccc(Br)cc1-c1n[nH]c(=S)n1Cc1ccccc1	-3	101	100	-3	1	/	/	/
Cc1ccccc1Nc1nnc(SCC(=O)NCc2cccs2)s1	-1	105	113	3	0	/	/	/
SMILES	IMP-1 inh	MEKK2 WT-MEK5	MEKK3 PB1 HTS	VIM-2 inh	MEKK2 mut-MEK5	MEKK2wt confirm	MEKK2mut confirm	MEKK3-MEK5 inh
Cc1cc2cc(CNC(=O)Nc3ccccc3)ccc2n1C	-7	-4.0*[inhibitor]	87	-1	4	92	3	95
O=C1c2ccccc2S(=O)(=O)N1CC(O)COc1ccc(Cl)cc1 (configuration not stated)	-1	106	100	1	3	/	/	/
CCN(CC)CCC(c1ccc(N(C)C)cc1)c1c(OC)cc(OC)c2ccc(=O)oc12 (configuration not stated)	/	117	87	/	7	/	/	/
O=C(Nc1cccc(C(F)(F)F)c1)C(=O)N1CCCCC1	0	91	94	-1	-6	/	/	/
O=S(=O)(c1ccc(F)cc1)N1CCN(c2ncccn2)CC1	-4	118	134*	-1	28	108	10	109
OC(CN1CCN(c2ccccn2)CC1)Cn1c2ccc(Cl)cc2c2cc(Cl)ccc21 (configuration not stated)	-1	137*	111	0	13	132	15	106
COc1cnc(-c2ccccn2)nc1Oc1ccccc1	-3	89	96	5	-14	/	/	/
Cc1cccn2c(=O)c3cc(C(=O)NCCc4ccccc4)sc3nc12	-2	102	102	4	1	/	/	/
Cc1ccccc1-c1nc(CN2CCC(C(=O)NCCCN3CCOCC3)CC2)c(C)o1	-2	130	102	0	14	/	/	/
CCN1CCN(Cc2ccc(NC(=O)c3cc(NC(=O)c4nccnc4N)cc(OC)c3)cc2C(F)(F)F)CC1	/	164*	123*	/	22	144	21	102
COc1ccc(C2/C=C\CN(S(=O)(=O)c3ccc(C)cc3)CC(=O)N2Cc2ccc(F)cc2)cc1 (configuration not stated)	/	158*	129*	/	2	102	1	100
Cc1ccc(-c2csc(/C(C#N)=C/Nc3ccc4c(c3)OCCO4)n2)cc1	-3	105	113	-2	0	/	/	/
CCCC1=NN(C(=O)CCc2ccccc2O)C(O)(C(F)(F)F)C1 (configuration not stated)	-4	107	138*	-3	3	97	3	100
CCOc1ccccc1NC(=O)CSc1nnc2ccc(-c3ccncc3)nn12	-3	98	103	-2	-4	/	/	/
Cc1c(CN2CCC(CO)(CCOc3ccccc3)CC2)[nH]c2c(Cl)cccc12	-5	240*	115	-4	28	195	50	108
COc1ccc(N=C2SC(C(=O)Nc3ccc(C(=O)O)cc3)CC(=O)N2Cc2cccs2)cc1 (configuration not stated)	-1	122	131*	-3	24	104	2	107
COc1cc(/C=C2\SC(N)=NC2=O)cc(Cl)c1O	0	105	106	0	1	/	/	/
Cc1c(O)ccc(/C(Cc2ccc3ccccc3n2)=N\O)c1O	-3	92	101	-4	0	/	/	/
